# Measured values from the M2OR odorant receptor database.
# Target: T1, OR10J5 (Homo sapiens) (UniProt Q8NHC4)
# T1 sequence (whole entry): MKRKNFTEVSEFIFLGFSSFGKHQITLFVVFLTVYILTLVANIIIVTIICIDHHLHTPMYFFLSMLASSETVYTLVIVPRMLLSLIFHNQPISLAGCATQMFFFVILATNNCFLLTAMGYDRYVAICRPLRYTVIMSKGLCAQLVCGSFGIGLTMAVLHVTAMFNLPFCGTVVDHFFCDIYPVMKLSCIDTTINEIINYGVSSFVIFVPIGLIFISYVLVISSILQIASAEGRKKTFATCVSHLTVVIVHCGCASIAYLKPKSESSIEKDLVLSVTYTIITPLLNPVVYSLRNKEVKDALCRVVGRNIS
# Details: stereoisomer not certain
# Outline: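 Whether a receptor–molecule pair is responsive (active) rests on the original authors' judgment that its measured signal was statistically different from baseline. Pairs without that judgment are non-responsive (inactive). Sources used varied assay methods, commonly transient luciferase assays in mammalian cell lines.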
# 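Further: active if original authors judged signal statistically different from baseline.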
smiles,measurement,value
CCCCCCC(C)=O,odorant receptor agonist call,inactive
